In the library only some 2.9% were active in any assay of this set; here they are far more common.
UBC13 inh – blocks human UBC13 polyubiquitin chain formation. P61088. TR-FRET. inhibition, % at 20 µM. 330,000 compounds, 0.47% hits; in the data active = inhibition above about 45%, passing the limit was not always enough; inconclusive = no clear call, values can overlap the other calls
Target sequence (P61088 whole entry, looked up): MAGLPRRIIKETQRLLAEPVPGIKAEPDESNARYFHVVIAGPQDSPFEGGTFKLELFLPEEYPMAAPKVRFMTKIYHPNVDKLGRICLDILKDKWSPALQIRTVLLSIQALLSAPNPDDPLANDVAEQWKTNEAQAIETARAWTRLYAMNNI
Apaf-1 inh – inhibitors of human Apaf-1 apoptosome; 330,000 compounds, 0.71% hits; O14727; reconstituted apoptosome caspase-3 activity, DEVD-Rh110 fluorescence; inhibition, % at 20 µM; active = inhibition of at least 40% at 20 µM
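Medium: Hepes buffer, pH 7.5 / System: biochemical Apaf-1 apoptosome reconstitution / Measured by: Rh110 fluorescence, excitation 480 nm, emission 540 nm / Times: compound with Apaf-1, dATP, procaspase-3 30 min, then 50 min reaction, room temperature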
MEKK2 WT-MEK5 – raises or lowers MEK5 binding to wildtype human MEKK2 PB1 domain. bead flow cytometry, Alexa488-MEK5 binding to MEKK2 WT; actives lie on both sides. binding response (% of control), % at 10 µM. 290,000 compounds, 1.1% hits. AID 1531; in the data active = binding response below about 67% or above about 130%; inconclusive = no clear call, values can overlap the other calls; inactive = in between
MEKK3 PB1 HTS – raises or lowers MEK5 binding to the human MEKK3 PB1 domain. 290,000 compounds, 1.4% hits. Q99759. bead-based flow cytometry, Alexa488-MEK5 binding to MEKK3; actives lie on both sides; 0 = blocked by unlabeled MEK5, 100 = vehicle. binding response (% of control), % at 10 µM. AID 1529;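 active = binding response more than 3 SD above or below the average of its plate-row segment, actives on both sides; inconclusive = wells at one plate position flagged as instrument error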;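 also: Alexa488 bead fluorescence after subtracting the streptavidin-only scavenger bead signal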
Target sequence (Q99759 whole entry, looked up, the tested form may be a part): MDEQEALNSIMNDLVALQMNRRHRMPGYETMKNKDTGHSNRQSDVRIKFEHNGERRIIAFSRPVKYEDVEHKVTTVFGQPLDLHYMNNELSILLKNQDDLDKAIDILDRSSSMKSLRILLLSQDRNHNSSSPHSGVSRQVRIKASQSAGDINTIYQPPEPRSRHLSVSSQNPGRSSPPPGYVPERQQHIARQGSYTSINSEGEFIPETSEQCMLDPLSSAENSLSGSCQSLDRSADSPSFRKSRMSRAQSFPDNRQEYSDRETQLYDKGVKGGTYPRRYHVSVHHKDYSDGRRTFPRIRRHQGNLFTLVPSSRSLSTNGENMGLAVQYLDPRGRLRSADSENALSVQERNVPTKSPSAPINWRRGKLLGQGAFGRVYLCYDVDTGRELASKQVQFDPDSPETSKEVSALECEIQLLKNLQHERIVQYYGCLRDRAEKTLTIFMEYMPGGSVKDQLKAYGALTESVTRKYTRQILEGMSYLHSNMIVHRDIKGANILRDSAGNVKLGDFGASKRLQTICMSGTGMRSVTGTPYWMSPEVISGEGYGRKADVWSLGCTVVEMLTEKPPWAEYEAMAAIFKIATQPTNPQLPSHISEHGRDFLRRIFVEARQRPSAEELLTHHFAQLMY
MEKK2 mut-MEK5 – signal of MEK5 binding to mutant human MEKK2 PB1 domain. bead flow cytometry, Alexa488-MEK5 binding to MEKK2 mutant. 290,000 compounds, 0.35% hits. percent response, % at 10 µM; in the data active = percent response above about 24%, passing the limit was not always enough
Casp3 UBC13 ctr – counter-screen for UBC13 inhibitors: human caspase-3 inhibition; Recombinant caspase-3, Caspase-Glo 3/7 luminescence, 60 min; shares compounds with UBC13 inh; inhibition, % at 20 µM; 1,400 compounds, 4% hits;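 active = mean inhibition across replicates above about 26%, limit read from the data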
UBC13 conf – confirmation of human UBC13 polyubiquitin inhibitors; UBC13 polyubiquitination, TR-FRET, biochemical; inhibition, % at 10 µM; AID 488859; 1,400 compounds, 68% hits; shares compounds with UBC13 inh; in the data active = inhibition above about 45%; inconclusive = no clear call, values can overlap the other calls
Of the large screens only hits and unclear results are named; the others gave an inactive call (follow-up assays come after a bar, where shown).

CCOc1ccc(Cl)cc1/C=N/NC(N)=O	UBC13 inh 49.7 | Casp3 UBC13 ctr inactive | UBC13 conf 53.4
C#CCOCCOCCOCCNc1nc(N2CCN(C(=O)[C@H](CO)n3cc([C@@H](N)C(C)C)nn3)CC2)nc(N2CCN(C(=O)[C@H](CCC(=O)O)n3cc([C@@H](N)CCCCN)nn3)CC2)n1	UBC13 inh 45.4 (no result: MEKK2 WT-MEK5, MEKK3 PB1 HTS, MEKK2 mut-MEK5) | Casp3 UBC13 ctr inactive | UBC13 conf 46.7
O=C(O)c1ccccc1-c1ccccc1C(=O)Nc1ccc2c(c1)CCC2	none
COc1cc2[nH]c(=S)nc(Nc3ccc(NC(C)=O)cc3)c2cc1OC	UBC13 inh 46.3 | Casp3 UBC13 ctr inactive | UBC13 conf 47.8
CCCC(C(=O)NC(C)(C)C)N(Cc1ccccc1Cl)C(=O)c1snc(C(N)=O)c1N (centres undefined)	UBC13 inh 49 | Casp3 UBC13 ctr inactive | UBC13 conf 61
Nc1nc(N)nc(-c2ccccc2-c2nc(N)nc(N)n2)n1	none
COc1ccc(CN(C)S(=O)(=O)c2c(C)noc2C)cc1OC	none (no result: MEKK2 WT-MEK5, MEKK3 PB1 HTS, MEKK2 mut-MEK5)
Cc1c(Cl)cccc1NC(=O)CC1Sc2ccccc2NC1=O (centres undefined)	none
COc1cc(C(CCN2CCCC2)c2c(OC)cc(OC)c3ccc(=O)oc23)cc(OC)c1OC (centres undefined)	none
COc1cccc(CN2CCNC(=O)C2CC(=O)N(C)CCC2CCOCC2)c1OC (centres undefined)	none
Cc1ccc(-n2nc3c4c(cccc4c2=O)-c2ccccc2-3)cc1	UBC13 inh 45.7 | Casp3 UBC13 ctr inactive | UBC13 conf inactive
CCc1ccc(O)c(CNCCNCc2cc(CC)ccc2O)c1	UBC13 inh 64 (no result: MEKK2 WT-MEK5, MEKK3 PB1 HTS, MEKK2 mut-MEK5) | Casp3 UBC13 ctr inactive | UBC13 conf inactive
COC(=O)c1sccc1NC(=O)c1cc2c(s1)CCCC2	UBC13 inh 45.9 (no result: MEKK2 WT-MEK5, MEKK3 PB1 HTS, MEKK2 mut-MEK5) | Casp3 UBC13 ctr 57.9 | UBC13 conf inactive
CCOC(=O)c1c(CN2CCCCC2)oc2ccc(O)cc12	UBC13 inh 53 | Casp3 UBC13 ctr inactive | UBC13 conf 54
CCCOC(=O)c1cccc(Nc2nc(-c3cccnc3)nc3ccccc23)c1	UBC13 inh 49.0 | Casp3 UBC13 ctr inactive | UBC13 conf 65.7
O=C(OCc1nc2scc(-c3ccccc3)c2c(=O)[nH]1)c1cc([N+](=O)[O-])ccc1Cl	UBC13 inh 45.6 | Casp3 UBC13 ctr inactive | UBC13 conf inactive
CCCc1nnc(NC(=O)c2nc(S(=O)(=O)Cc3cccc(C)c3)ncc2Cl)s1	UBC13 inh 54.4 | Casp3 UBC13 ctr inactive | UBC13 conf 61.6
O=C(CCCCn1c(=O)c2ccccc2n(Cc2ccccc2F)c1=O)NC1CCN(Cc2ccccc2)CC1	UBC13 inh 100 | Casp3 UBC13 ctr inactive | UBC13 conf 107
COc1ccc(N)c2c1C(=O)c1ccccc1C2=O	none (no result: UBC13 inh, Apaf-1 inh)
CC(C)c1cc(=O)n2[nH]c(N)nc2n1	none
CC1=NN(c2ccccc2)C(=O)/C1=C/c1ccc[nH]1	none
COc1ccc(NCC(=O)N/N=C/C=C\c2ccccc2)cc1	none
O=C(NC1CC1)c1sc2ccccc2c1Cl	none
Cc1ccccc1N(C(=O)Cc1cccs1)C(C(=O)NCC1CCCO1)c1cccnc1 (centres undefined)	none
Cc1ccc(NC(=S)NCc2cccs2)cc1	UBC13 inh 52.4 | Casp3 UBC13 ctr inactive | UBC13 conf inactive
Cc1cccc(C)c1NC(=O)Cn1c(=O)n(CCCC(=O)NC2CCN(Cc3ccccc3)CC2)c(=O)c2ccccc21	UBC13 inh 85 | Casp3 UBC13 ctr inactive | UBC13 conf 105
CSc1nc(N2CCOCC2)c2c(c1C#N)CCCCC2	UBC13 inh 52.6 | Casp3 UBC13 ctr inactive | UBC13 conf inconclusive
COc1ccc(-c2csc(NC(C)c3nc4cc(C(=O)NCCCO)ccc4n3Cc3ccc(C)cc3)n2)cc1 (centres undefined)	UBC13 inh 53 | Casp3 UBC13 ctr inactive | UBC13 conf inactive
CN(C)CCNC(=O)/C(=C/c1ccc(-c2ccc(Cl)cc2)o1)NC(=O)c1ccccc1	none (no result: UBC13 inh, Apaf-1 inh)
CC(C)(C)NCC(O)CON=C1c2ccccc2-c2ccccc21 (centres undefined)	none
CC(C)n1cc(C(=O)NC2CC(C)(C)Cc3c2cnn3-c2ccccc2)cn1 (centres undefined)	none
COC(=O)c1ccccc1NC(=O)Cn1c(=O)n(CCC(=O)NC2CCN(Cc3ccccc3)CC2)c(=O)c2ccccc21	none
COc1ccc(C)cc1NC(=O)c1cc(S(=O)(=O)N2CCCCC2)ccc1N1CCOCC1	UBC13 inh 65 (no result: MEKK2 WT-MEK5, MEKK3 PB1 HTS, MEKK2 mut-MEK5) | Casp3 UBC13 ctr inactive | UBC13 conf 51
CCN(C(=O)COC(=O)c1cc(-c2ccccc2)nc2c1c(C)nn2-c1ccccc1)C1CCS(=O)(=O)C1 (centres undefined)	UBC13 inh 52 | Casp3 UBC13 ctr inactive | UBC13 conf inconclusive
Cc1ccc(O)c(N=Cc2cc(Cc3ccccc3)cc([N+](=O)[O-])c2O)c1	none
CCC(C)[C@H](N)c1cn([C@@H](Cc2ccc(O)cc2)C(=O)N2CCNCC2)nn1 (some centres undefined)	none
Cn1nc(C(F)(F)F)c(-c2ccc(F)cc2)c1NC(=O)c1ccco1	none
CCC(=O)NC(c1cc(Cl)c2ccccc2c1O)C(C)C (centres undefined)	UBC13 inh 70.9 (no result: MEKK2 WT-MEK5, MEKK3 PB1 HTS, MEKK2 mut-MEK5) | Casp3 UBC13 ctr inactive | UBC13 conf 55.9
COCCNC(=O)C1CC2Cn3c(nc4cc5ccccc5cc43)C2N1C (centres undefined)	none
Cc1ccc(S(=O)(=O)/N=C/c2ccc(N(C)C)cc2)cc1	none
CC(C)c1ccc(NC(=O)c2ccc(NC3=NC4CS(=O)(=O)CC4S3)cc2)cc1 (centres undefined)	none
CC(C)(C)OC(=O)N1CCC(CC2CC(c3cccc(Br)c3)=NO2)(C(=O)NCC2CCCCC2)CC1 (centres undefined)	none
CCOC(=O)c1c(C(C)(C)C)oc2ccc(O)cc12	UBC13 inh 55 | Casp3 UBC13 ctr inactive | UBC13 conf 54
Cc1ccccc1CN1CCC(CNC(=O)C2CCCN(c3ncnc4c3nc3n4CCCCC3)C2)CC1 (centres undefined)	UBC13 inh 72 | Casp3 UBC13 ctr inactive | UBC13 conf 90
Cc1cccc2sc(N(CCN3CCOCC3)C(=O)CCS(=O)(=O)c3ccccc3)nc12	UBC13 inh 58.8 (no result: MEKK2 WT-MEK5, MEKK3 PB1 HTS, MEKK2 mut-MEK5) | Casp3 UBC13 ctr inactive | UBC13 conf 79.0
COC(=O)CNC(=O)C(Cc1ccccc1)NS(=O)(=O)c1ccc2c(c1)c(=O)n(C)c(=O)n2C (centres undefined)	none
CC(=O)NC(c1ccco1)c1cc(Cl)c2ccccc2c1O (centres undefined)	UBC13 inh 47.1 (no result: MEKK2 WT-MEK5, MEKK3 PB1 HTS, MEKK2 mut-MEK5) | Casp3 UBC13 ctr inactive | UBC13 conf inactive

Compound activity from PubChem.
